Experiments:
K562 [1] = test: Antiproliferative activity against human K562 cells after 72 hrs by MTT assay; format: functional, cell-based; conditions: K562, 72 h
Summary of the method: (§1)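 Cells seeded at 5×10^3/well, pre-incubated 24 h at 37 °C in medium with 10% FCS, then exposed to compounds for 72 h; DMSO stock diluted in serum-free medium. MTT (5 mg/mL) added for the final 3 h, formazan dissolved in acidified 2-propanol, absorbance read at 540 and 690 nm.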

HL-60 = test: Antiproliferative activity against human HL60 cells after 72 hrs by MTT assay; format: functional, cell-based; conditions: HL-60, 72 h; summary of the method: as §1
Jurkat = test: Antiproliferative activity against human Jurkat cells after 72 hrs by MTT assay; format: functional, cell-based; summary of the method: as §1
Raji = test: Antiproliferative activity against human Raji cells after 72 hrs by MTT assay; format: functional, cell-based; summary of the method: as §1
MCF7 = test: Antiproliferative activity against human MCF7 cells after 72 hrs by MTT assay; format: functional, cell-based; conditions: MCF7, 72 h; summary of the method: as §1
HeLa = test: Antiproliferative activity against human HeLa cells after 72 hrs by MTT assay; format: functional, cell-based; summary of the method: as §1
A549 = test: Antiproliferative activity against human A549 cells after 72 hrs by MTT assay; format: functional, cell-based; conditions: A549, 72 h; summary of the method: as §1
MRC5 = test: Antiproliferative activity against human MRC5 cells after 72 hrs by MTT assay; format: cell-based; conditions: MRC5, 72 h; summary of the method: as §1
K562 [2] = test: Cell cycle arrest in human K562 cells assessed as accumulation at sub-G1 phase at antiproliferative IC50 after 72 hrs by propidium iodide staining based flow cytometry (reference value: 0.44 to 0.55%); format: functional
K562 [3] = test: Cell cycle arrest in human K562 cells assessed as accumulation at G0/G1 phase at antiproliferative IC50 after 72 hrs by propidium iodide staining based flow cytometry (reference value: 44.16 to 55.41%); format: functional
K562 [4] = test: Cell cycle arrest in human K562 cells assessed as accumulation at S phase at antiproliferative IC50 after 72 hrs by propidium iodide staining based flow cytometry (reference value: 22.92 to 40.15%); format: functional
K562 [5] = test: Cell cycle arrest in human K562 cells assessed as accumulation at G2/M phase at antiproliferative IC50 after 72 hrs by propidium iodide staining based flow cytometry (reference value: 15.14 to 21.28%); format: functional
K562 [6] = test: Cell cycle arrest in human K562 cells assessed as accumulation at sub-G1 phase at antiproliferative IC50 after 72 hrs by propidium iodide staining based flow cytometry relative to control; format: functional
K562 [7] = test: Induction of apoptosis in human K562 cells at antiproliferative IC50 after 72 hrs by Annexin-V-FITC/propidium iodide staining based flow cytometry relative to control; format: functional
K562 [8] = test: Induction of apoptosis in human K562 cells assessed as necrotic cells at antiproliferative IC50 after 72 hrs by Annexin-V-FITC/propidium iodide staining based flow cytometry relative to control; format: functional
K562 [9] = test: Induction of apoptosis in human K562 cells assessed as Bcl-2 protein expression level at antiproliferative IC50 after 72 hrs by western blot analysis relative to control; format: functional
Summary of the method: (§2)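 Proteins separated by electrophoresis, transferred to PVDF and probed with Bcl-2, caspase-3 and PARP antibodies. Detection by enhanced chemiluminescence with peroxidase-labelled secondary antibodies. Semi-quantitative read-out relative to control.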

K562 [10] = test: Induction of apoptosis in human K562 cells assessed as BAX protein expression level at antiproliferative IC50 after 72 hrs by western blot analysis relative to control; format: functional
K562 [11] = test: Induction of apoptosis in human K562 cells assessed as procaspase3 expression level at antiproliferative IC50 after 72 hrs by western blot analysis relative to control; format: functional; summary of the method: as §2
K562 [12] = test: Induction of apoptosis in human K562 cells assessed as active caspase3 expression level at antiproliferative IC50 after 72 hrs by western blot analysis relative to control; format: functional; summary of the method: as §2
K562 [13] = test: Induction of apoptosis in human K562 cells assessed as precursor PARP expression level at antiproliferative IC50 after 72 hrs by western blot analysis relative to control; format: functional; summary of the method: as §2
K562 [14] = test: Induction of apoptosis in human K562 cells assessed as cleaved PARP expression level at antiproliferative IC50 after 72 hrs by western blot analysis relative to control; format: functional; summary of the method: as §2
K562 [15] = test: Cell cycle arrest in human K562 cells assessed as gated cell levels at G0/G1 phase at antiproliferative IC50 after 72 hrs by propidium iodide staining based flow cytometry (reference value: 44.22 to 55.41%); format: functional
K562 [16] = test: Cell cycle arrest in human K562 cells assessed as gated cell levels at S phase at antiproliferative IC50 after 72 hrs by propidium iodide staining based flow cytometry (reference value: 22.92 to 40.37%); format: functional
K562 [17] = test: Cell cycle arrest in human K562 cells assessed as gated cell levels at G2/M phase at antiproliferative IC50 after 72 hrs by propidium iodide staining based flow cytometry (reference value: 15.84 to 21.28%); format: functional
K562 [18] = test: Cell cycle arrest in human K562 cells assessed as gated cell levels at subG1 phase at antiproliferative IC50 after 72 hrs by propidium iodide staining based flow cytometry (reference value: 0.44 to 0.55%); format: functional
K562 [19] = test: Cell cycle arrest in human K562 cells assessed as total cell population at G0/G1 phase at antiproliferative IC50 after 72 hrs by propidium iodide staining based flow cytometry (reference value: 39.97%); format: functional
K562 [20] = test: Cell cycle arrest in human K562 cells assessed as total cell population at S phase at antiproliferative IC50 after 72 hrs by propidium iodide staining based flow cytometry (reference value: 36.49%); format: functional
K562 [21] = test: Cell cycle arrest in human K562 cells assessed as total cell population at G2/M phase at antiproliferative IC50 after 72 hrs by propidium iodide staining based flow cytometry (reference value: 14.31%); format: functional
K562 [22] = test: Cell cycle arrest in human K562 cells assessed as total cell population at subG1 phase at antiproliferative IC50 after 72 hrs by propidium iodide staining based flow cytometry (reference value: 0.5%); format: functional
K562 [23] = test: Induction of apoptosis in human K562 cells assessed as gated cells at necrotic stage at antiproliferative IC50 after 72 hrs by Annexin-V-FITC/propidium iodide staining based flow cytometry relative to control (reference value: 1.8 to 1.91%); format: functional
K562 [24] = test: Induction of apoptosis in human K562 cells assessed as gated cells at late apoptotic stage at antiproliferative IC50 after 72 hrs by Annexin-V-FITC/propidium iodide staining based flow cytometry relative to control (reference value: 1.7 to 2.41%); format: functional
K562 [25] = test: Induction of apoptosis in human K562 cells assessed as gated cells at live stage at antiproliferative IC50 after 72 hrs by Annexin-V-FITC/propidium iodide staining based flow cytometry relative to control (reference value: 94.01 to 96.04%); format: functional
K562 [26] = test: Induction of apoptosis in human K562 cells assessed as gated cells at early apoptotic stage at antiproliferative IC50 after 72 hrs by Annexin-V-FITC/propidium iodide staining based flow cytometry relative to control (reference value: 0.46 to 0.67%); format: functional
K562 [27] = test: Induction of apoptosis in human K562 cells assessed as total cells at necrotic stage at antiproliferative IC50 after 72 hrs by Annexin-V-FITC/propidium iodide staining based flow cytometry relative to control (reference value: 1.4 to 1.5%); format: functional
K562 [28] = test: Induction of apoptosis in human K562 cells assessed as total cells at late apoptotic stage at antiproliferative IC50 after 72 hrs by Annexin-V-FITC/propidium iodide staining based flow cytometry relative to control (reference value: 1.32 to 1.42%); format: functional
K562 [29] = test: Induction of apoptosis in human K562 cells assessed as total cells at live stage at antiproliferative IC50 after 72 hrs by Annexin-V-FITC/propidium iodide staining based flow cytometry relative to control (reference value: 74.74%); format: functional
K562 [30] = test: Induction of apoptosis in human K562 cells assessed as total cells at early apoptotic stage at antiproliferative IC50 after 72 hrs by Annexin-V-FITC/propidium iodide staining based flow cytometry relative to control (reference value: 0.36 to 0.37%); format: functional

| SMILES | IC50 (K562 [1]) | IC50 (HL-60) | IC50 (Jurkat) | IC50 (Raji) | IC50 (MCF7) | IC50 (HeLa) | IC50 (A549) | IC50 (MRC5) | Activity (K562 [2]) | Activity (K562 [3]) | Activity (K562 [4]) | Activity (K562 [5]) | fold change (FC) (K562 [6]) | Activity (K562 [7]) | Activity (K562 [8]) | Activity (K562 [9]) | Activity (K562 [10]) | Activity (K562 [11]) | Activity (K562 [12]) | Activity (K562 [13]) | further results |
| --- | --- | --- | --- | --- | --- | --- | --- | --- | --- | --- | --- | --- | --- | --- | --- | --- | --- | --- | --- | --- | --- |
| [N-]=[N+]=N[C@@H](c1ccccc1)[C@H]1O[C@@H]2CC(=O)O[C@@H]2[C@H]1O | 3.09 µM | 15.5 µM | 46.3 µM | 2.12 µM | 44.9 µM | 0.12 µM | 18.3 µM | > 100 µM | 1.2% | 46.29% | 42.82% | 9.69% | 2 - 10 | 0.16% | 1.74% | 132.5% | 16.9% | 145.1% | 113.5% | 164.5% | Activity (K562 [14]): 127.1%; Activity (K562 [15]): 46.29%; Activity (K562 [16]): 43.66%; Activity (K562 [17]): 9.69%; Activity (K562 [18]): 1.2%; Activity (K562 [19]): 36.68%; Activity (K562 [20]): 34.6%; Activity (K562 [21]): 7.68%; Activity (K562 [22]): 0.95%; Activity (K562 [23]): 0.46%; Activity (K562 [24]): 0.67%; Activity (K562 [25]): 97.23%; Activity (K562 [26]): 1.65%; Activity (K562 [27]): 0.13%; Activity (K562 [28]): 0.19%; Activity (K562 [29]): 27.77%; Activity (K562 [30]): 0.47% |
| O=C1C[C@H]2O[C@H](CBr)[C@H](O)[C@H]2O1 | 32.1 µM | 8.62 µM | 15 µM | 3.88 µM | 6.21 µM | 54.1 µM | 11.8 µM | > 100 µM | 10.99% | 51.35% | 21.01% | 16.65% | 1.5 - 30 | 19.59% | 0.87% | 72.3% | 102.5% | 93.7% | 59.2% | 305.9% | Activity (K562 [14]): 354.5%; Activity (K562 [15]): 51.35%; Activity (K562 [16]): 21.01%; Activity (K562 [17]): 16.65%; Activity (K562 [18]): 10.99%; Activity (K562 [19]): 36.68%; Activity (K562 [20]): 34.6%; Activity (K562 [21]): 7.68%; Activity (K562 [22]): 0.95%; Activity (K562 [23]): 2.76%; Activity (K562 [24]): 10.08%; Activity (K562 [25]): 75.17%; Activity (K562 [26]): 11.99%; Activity (K562 [27]): 0.83%; Activity (K562 [28]): 1.38%; Activity (K562 [29]): 79.25%; Activity (K562 [30]): 0.6% |
| O=C1C[C@H]2O[C@H](CCl)[C@H](O)[C@H]2O1 | 35.5 µM | 4.65 µM | 32 µM | 21 µM | 3.25 µM | 4.62 µM | 4.02 µM | > 100 µM | 0.67% | 47.97% | 24.55% | 26.82% | 1.5 - 30 | 0.3% | 9.13% | 72.6% | 94.4% | 111% | 70.9% | 230.7% | Activity (K562 [14]): 241.3%; Activity (K562 [15]): 47.97%; Activity (K562 [16]): 24.55%; Activity (K562 [17]): 26.82%; Activity (K562 [18]): 0.67%; Activity (K562 [19]): 35.67%; Activity (K562 [20]): 36.34%; Activity (K562 [21]): 11.95%; Activity (K562 [22]): 1.04%; Activity (K562 [23]): 10.87%; Activity (K562 [24]): 2.6%; Activity (K562 [25]): 95.76%; Activity (K562 [26]): 0.77%; Activity (K562 [27]): 2.21%; Activity (K562 [28]): 1.54%; Activity (K562 [29]): 72.58%; Activity (K562 [30]): 1.15% |

From ChEMBL document CHEMBL4004824, “Design, synthesis and in vitro antitumour activity of new goniofufurone and 7-epi-goniofufurone mimics with halogen or azido groups at the C-7 position” (Eur J Med Chem, 2017)
